Converted amounts (≈) assume the structure as drawn.
Experiments:
[1] = Selectivity ratio of pKi for guinea pig brain CCK2 receptor to pKi for rat pancreas CCK1
How it was run: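 Radioligand displacement binding to guinea pig brain membranes (CCK2, incubated at 25 °C) and rat pancreas membranes (CCK1, incubated at 37 °C) with 0.2 nM [³H]-CCK8s. Non-specific binding was defined with L-365,260 (CCK2) or L-364,718 (CCK1). Bound ligand was separated by GF/C filtration and counted by liquid scintillation. Ki values were derived for each subtype, with KD and Bmax taken from separate saturation isotherms.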

[2] = Displacement of [3H]CCK8 from guinea pig brain CCK2 receptor by liquid scintillation counting; set-up: species or system Cavia porcellus
How it was run: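 Guinea pig brain membranes incubated at 25 °C with [³H]-CCK8s at 0.2 nM; nonspecific binding defined with L-365,260. Bound and free ligand separated by filtration over GF/C filters, then counted by liquid scintillation. Ki calculated using Bmax and KD from separate saturation binding isotherms.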

[3] = target: T1, Cholecystokinin receptor type A (Rattus norvegicus, UniProt P30551); assay: Displacement of [3H]CCK8 from rat pancreas CCK1 receptor at by liquid scintillation counting
T1 sequence (P30551 whole entry): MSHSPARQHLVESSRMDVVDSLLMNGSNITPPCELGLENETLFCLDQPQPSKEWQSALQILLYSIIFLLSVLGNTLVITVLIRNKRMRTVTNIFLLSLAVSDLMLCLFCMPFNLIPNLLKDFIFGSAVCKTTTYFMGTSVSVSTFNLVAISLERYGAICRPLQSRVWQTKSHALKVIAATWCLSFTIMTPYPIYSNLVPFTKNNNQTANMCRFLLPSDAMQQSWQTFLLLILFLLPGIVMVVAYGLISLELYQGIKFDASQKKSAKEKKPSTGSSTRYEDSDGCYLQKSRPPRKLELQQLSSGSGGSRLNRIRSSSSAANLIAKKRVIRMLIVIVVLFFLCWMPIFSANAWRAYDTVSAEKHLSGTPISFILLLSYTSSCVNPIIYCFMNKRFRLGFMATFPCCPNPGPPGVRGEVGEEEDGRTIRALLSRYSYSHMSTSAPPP
How it was run: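 Rat pancreas membranes incubated at 37 °C with [³H]-CCK8s at 0.2 nM; nonspecific binding defined with L-364,718. Bound and free ligand separated by filtration over GF/C filters, then counted by liquid scintillation. Ki calculated using Bmax and KD from separate saturation binding isotherms.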

Mus musculus [4] = assay: Anxiolytic activity in po dosed mouse measured after 60 mins post dose by black/white box test; type: functional; details: Mus musculus, po, 1 h; read-out: ED50
How it was run: (§1)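 Mice dosed orally 60 min before testing, then placed in the centre of the illuminated white compartment of a two-part black/white box. Time spent exploring the white and black sides recorded; longer time in the white side read as anxiolytic effect. Model used for both potency and duration of action.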

[5] = Solubility of the compound at pH 2.4; type: physicochemical; details: buffer
[6] = Clearance in rat administered as methocel suspension; type: ADME, organism-based; details: in vivo
[7] = Half life in rat administered as methocel suspension; type: ADME, organism-based; details: in vivo
[8] = Oral bioavailability in rat administered as methocel suspension; type: ADME, organism-based; details: in vivo
Mus musculus [9] = assay: Anxiolytic activity in po dosed mouse assessed as duration of action of the compound measured after 60 mins post dose by black/white box test; type: functional; how it was run: as §1
[10] = Volume of distribution in rat administered as methocel suspension; type: ADME, organism-based; details: in vivo

Ki selectivity ratio (CCK1 Ki / CCK2 Ki) [1]	pKi [2]	Ki [3]	Compound	other results
46			O=C(Nc1ccccc1)NC1C(=O)N(CCN2CCOCC2)c2cc(F)ccc2N(CC23CC4CC(CC(C4)C2)C3)C1=O (single isomer, unassigned; (+)) [listing 1 of 2 here]	
	8.03	1580 nM	O=C(Nc1ccccc1)NC1C(=O)N(CCN2CCOCC2)c2ccccc2N(CC23CC4CC(CC(C4)C2)C3)C1=O (stereo in doubt; 55) [listing 1 of 2 here]	
170			O=C(Nc1ccccc1)NC1C(=O)N(CCN2CCOCC2)c2ccccc2N(CC23CC4CC(CC(C4)C2)C3)C1=O (stereo in doubt; 55) [listing 2 of 2 here]	
148	7.17	> 10000 nM	CCOc1ccc(NC(=O)NC2C(=O)N(CCC(C)C)c3ccccc3N(CCN3CCOCC3)C2=O)cc1 (racemic)	
1480			CCN(CC)CCN1C(=O)C(NC(=O)Nc2ccccc2)C(=O)N(CC2CCCCC2)c2ccccc21 (racemic) [listing 1 of 2 here]	
3550			O=C(Nc1ccccc1)NC1C(=O)N(CCN2CCOCC2)c2ccccc2N(CC23CC4CC(CC(C4)C2)C3)C1=O (racemic)	
			O=C(Nc1ccccc1)N[C@@H]1C(=O)N(CC23CC4CC(CC(C4)C2)C3)c2ccccc2N(c2ccccc2)C1=O	ED50 (Mus musculus [4]): 0.05 µg/kg
851	8.71	1660 nM	CCN(CC)CCN1C(=O)C(NC(=O)Nc2ccc(F)cc2)C(=O)N(CC23CC4CC(CC(C4)C2)C3)c2ccccc21 (racemic)	
	8.23	2690 nM	CCN(CC)CCN1C(=O)C(NC(=O)Nc2ccccc2)C(=O)N(CC2CCCCC2)c2ccccc21 (single isomer, unassigned; isomer 1) [listing 1 of 2 here]	
126	8.56	347 nM	O=C(Nc1ccccc1)NC1C(=O)N(CCN2CCOCC2)c2ccccc2N(CC2CCCCC2)C1=O (racemic)	
316	9.26	174 nM	Cc1cccc(NC(=O)NC2C(=O)N(CCN3CCOCC3)c3ccccc3N(CC3CCCCC3)C2=O)c1 (racemic)	
44	6.93	5130 nM	Cc1cccc(Cl)c1NC(=O)NC1C(=O)N(CCC(C)C)c2ccccc2N(CCN2CCOCC2)C1=O (racemic)	
457			CCN(CC)CCN1C(=O)C(NC(=O)Nc2ccccc2)C(=O)N(CC2CCCCC2)c2ccccc21 (single isomer, unassigned; isomer 1) [listing 2 of 2 here]	
603			O=C(Nc1ccccc1)NC1C(=O)N(CCN2CCOCC2)c2cc(F)ccc2N(CC23CC4CC(CC(C4)C2)C3)C1=O (racemic) [listing 1 of 2 here]	
1180			CCN(CC)CCN1C(=O)C(NC(=O)Nc2ccccc2)C(=O)N(CC2CCCCC2)c2ccccc21 (stereo in doubt) [listing 1 of 2 here]	
5620	8.44	20400 nM	CN(C)CCCN1C(=O)C(NC(=O)Nc2ccccc2)C(=O)N(CC23CC4CC(CC(C4)C2)C3)c2ccccc21 (racemic)	
2570	8.8	4070 nM	CCN(CC)CCN1C(=O)C(NC(=O)Nc2ccccc2)C(=O)N(CCC(C)C)c2ccccc21 (racemic)	ED50 (Mus musculus [4]): 0.0006 µg/kg
407	8.44	1480 nM	CC(C)CCN1C(=O)C(NC(=O)Nc2ccc(C(F)(F)F)cc2)C(=O)N(CCN2CCOCC2)c2ccccc21 (racemic)	
	9.4	468 nM	CCN(CC)CCN1C(=O)C(NC(=O)Nc2ccccc2)C(=O)N(CC2CCCCC2)c2ccccc21 (stereo in doubt) [listing 2 of 2 here]	
	7.85	2570 nM	O=C(Nc1ccc(F)cc1)NC1C(=O)N(CCN2CCOCC2)c2ccccc2N(CC23CC4CC(CC(C4)C2)C3)C1=O (single isomer, unassigned; (+)) [listing 1 of 2 here]	
2880			O=C(Nc1ccc(F)cc1)NC1C(=O)N(CCN2CCOCC2)c2ccccc2N(CC23CC4CC(CC(C4)C2)C3)C1=O (single isomer, unassigned; (-)) [listing 1 of 2 here]	

Ki selectivity ratio (CCK1 Ki / CCK2 Ki) [1]	pKi [2]	Ki [3]	Compound	other results
1020			O=C(Nc1ccccc1)NC1C(=O)N(CCN2CCOCC2)c2cc(F)ccc2N(CC23CC4CC(CC(C4)C2)C3)C1=O (single isomer, unassigned; (-)) [listing 1 of 2 here]	
1550	7.95	17400 nM	COc1ccc(NC(=O)NC2C(=O)N(CCC(C)C)c3ccccc3N(CCN(C)C)C2=O)cc1 (racemic)	
302	8.17	2040 nM	CC(C)CCN1C(=O)C(NC(=O)Nc2ccccc2)C(=O)N(CCN2CCCCC2)c2ccccc21 (racemic)	
646	8.1	5130 nM	COc1ccc(NC(=O)NC2C(=O)N(CCC(C)C)c3ccccc3N(CCN3CCOCC3)C2=O)cc1 (racemic)	
	8.36	2630 nM	O=C(Nc1ccccc1)NC1C(=O)N(CCN2CCOCC2)c2cc(F)ccc2N(CC23CC4CC(CC(C4)C2)C3)C1=O (racemic) [listing 2 of 2 here]	solubility [5]: 360 µg/mL (≈ 610 µM)
363	8.4	1450 nM	CC(C)CCN1C(=O)C(NC(=O)Nc2ccc(F)cc2)C(=O)N(CCN2CCOCC2)c2ccccc21 (racemic)	
525	8.71	1020 nM	CC(C)CCN1C(=O)C(NC(=O)Nc2ccc(Cl)cc2)C(=O)N(CCN2CCOCC2)c2ccccc21 (racemic)	
9120	8.98	9550 nM	O=C(Nc1ccccc1)NC1C(=O)N(CCN2CCCC2)c2ccccc2N(CC23CC4CC(CC(C4)C2)C3)C1=O (racemic)	
	9.45	1020 nM	O=C(Nc1ccc(F)cc1)NC1C(=O)N(CCN2CCOCC2)c2ccccc2N(CC23CC4CC(CC(C4)C2)C3)C1=O (single isomer, unassigned; (-)) [listing 2 of 2 here]	solubility [5]: 20 µg/mL (≈ 33.9 µM)
8910			O=C(Nc1ccccc1)NC1C(=O)N(CCN2CCOCC2)c2ccccc2N(CC23CC4CC(CC(C4)C2)C3)C1=O (single isomer, unassigned; (-))	
	7.31	2240 nM	O=C(Nc1ccccc1)NC1C(=O)N(CCN2CCOCC2)c2cc(F)ccc2N(CC23CC4CC(CC(C4)C2)C3)C1=O (single isomer, unassigned; (+)) [listing 2 of 2 here]	
	8.66	1410 nM	O=C(Nc1ccc(F)cc1)NC1C(=O)N(CCN2CCOCC2)c2ccccc2N(CC23CC4CC(CC(C4)C2)C3)C1=O (racemic) [listing 1 of 2 here]	solubility ([5]; read-out: solubility): 20 µg/mL (≈ 33.9 µM)
182			O=C(Nc1ccc(F)cc1)NC1C(=O)N(CCN2CCOCC2)c2ccccc2N(CC23CC4CC(CC(C4)C2)C3)C1=O (single isomer, unassigned; (+)) [listing 2 of 2 here]	
295	8.44	1070 nM	CC(C)CCN1C(=O)C(NC(=O)Nc2ccc(Br)cc2)C(=O)N(CCN2CCOCC2)c2ccccc21 (racemic)	
38	7.85	537 nM	Cc1cc(Br)ccc1NC(=O)NC1C(=O)N(CCC(C)C)c2ccccc2N(CCN2CCOCC2)C1=O (racemic)	
	8.52	3090 nM	O=C(Nc1ccccc1)NC1C(=O)N(CCN2CCOCC2)c2cc(F)ccc2N(CC23CC4CC(CC(C4)C2)C3)C1=O (single isomer, unassigned; (-)) [listing 2 of 2 here]	clearance [6]: 23 mL/min; solubility ([5]; read-out: solubility): 360 µg/mL (≈ 610 µM); half-life [7]: 1.1 h; bioavailability [8]: 5%; Time (Mus musculus [9]): 4 h; ED50 (Mus musculus [4]): 0.08 µg/kg; Vd [10]: 2.2 L/kg
229	7.54	6610 nM	COc1ccc(NC(=O)NC2C(=O)N(CCC(C)C)c3ccccc3N(CCN3CCOCC3)C2=O)c(C)c1 (racemic)	
78	6.89	> 10000 nM	CC(C)CCN1C(=O)C(NC(=O)Nc2ccccc2C(C)C)C(=O)N(CCN2CCOCC2)c2ccccc21 (racemic)	
646			O=C(Nc1ccc(F)cc1)NC1C(=O)N(CCN2CCOCC2)c2ccccc2N(CC23CC4CC(CC(C4)C2)C3)C1=O (racemic) [listing 2 of 2 here]	
	8.99	1510 nM	CCN(CC)CCN1C(=O)C(NC(=O)Nc2ccccc2)C(=O)N(CC2CCCCC2)c2ccccc21 (racemic) [listing 2 of 2 here]	
372	9.11	275 nM	Cc1cccc(NC(=O)NC2C(=O)N(CCC(C)C)c3ccccc3N(CCN3CCOCC3)C2=O)c1 (racemic)	

Reference: ChEMBL document CHEMBL1806366, “Synthesis and structure-activity relationship of new 1,5-dialkyl-1,5-benzodiazepines as cholecystokinin-2 receptor antagonists” (Bioorg Med Chem, 2011)
